Laboratory results from article PMC2975716 (Journal of Lipid Research, 2010).
Where a chain is given by its changes, count along the chain named. Like-named read-outs stand apart in the source and are kept apart here. Marks after values point to notes of the source that are not given here.

Key:
CETP [1] = target: T1, CETP (Homo sapiens, UniProt P11597); assay type: binding; settings: 25 µM unlabeled compound, coincubation
T1 sequence (P11597 18-493): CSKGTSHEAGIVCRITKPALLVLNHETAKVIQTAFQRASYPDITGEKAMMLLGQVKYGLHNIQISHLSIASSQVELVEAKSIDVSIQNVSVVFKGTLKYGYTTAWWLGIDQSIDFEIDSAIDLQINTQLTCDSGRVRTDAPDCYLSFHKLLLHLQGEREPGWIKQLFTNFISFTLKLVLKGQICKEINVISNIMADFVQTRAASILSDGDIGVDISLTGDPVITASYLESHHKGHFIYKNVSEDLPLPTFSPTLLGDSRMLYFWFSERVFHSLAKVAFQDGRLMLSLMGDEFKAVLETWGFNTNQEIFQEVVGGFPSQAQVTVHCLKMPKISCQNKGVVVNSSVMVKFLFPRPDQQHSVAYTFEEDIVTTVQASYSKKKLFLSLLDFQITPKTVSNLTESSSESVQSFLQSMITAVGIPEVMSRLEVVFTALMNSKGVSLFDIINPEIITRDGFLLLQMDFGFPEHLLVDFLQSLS

CETP [2] = target: T1, CETP; assay type: binding; settings: 25 µM unlabeled compound, […] label
Golden Syrian hamsters = experiment: In vivo macrophage-to-feces RCT study; design: species or system Golden Syrian hamster; settings: dalcetrapib 100 mg/kg BID, torcetrapib 30 mg/kg QD, anacetrapib 30 mg/kg QD; for [3H]HDL / [3H]plasma: Day 3 after labeled macrophage injection; for [3H]HDL / [3H]plasma / Fecal [3H]total sterols / Fecal total radioactivity: mean ± SD; for Change in liver radioactivity compared with vehicle: day 10, data not shown; for Fecal [3H]total sterols: sum of [3H]neutral sterols and [3H]bile acids; for Fecal [3H]total sterols / Fecal total radioactivity: day 0-10; for Fecal total radioactivity: whole fecal homogenates
[3] = cited from earlier work
CETP [4] = target: T1, CETP; experiment: Transfer of CE from HDL to LDL, scintillation proximity assay; assay type: biochemical
C13S CETP = target: T2, C13S CETP (Homo sapiens, UniProt P11597, C30S); experiment: Transfer of CE from HDL to LDL, scintillation proximity assay, C13S mutant; assay type: biochemical
T2 sequence (P11597 18-493 C30S): T1 sequence (P11597 18-493) with C13S

JHC-1 = experiment: Binding to antibody JHC-1
[5] = assay type: in vivo, human; settings: healthy volunteers, single oral dose 600 mg dalcetrapib
CETP [6] = target: T1, CETP; experiment: CETP ELISA with different capture antibodies, in vitro addition to human plasma; settings: 0.01-10 µM
Procedure, shortened: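 Test compound dilution series (0.01–10 µM) made in this plasma, held 3 h at 37°C, then assayed by JHC-1-capture/6/6-HRP and 6/2-capture/6/17-HRP ELISAs. Duplicates per donor (n = 14); mean with SD.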

CETP [7] = target: T1, CETP; experiment: CETP ELISA on plasma of healthy subjects after single oral 600 mg dalcetrapib; assay type: in vivo; settings: 22 healthy volunteers
[8] = tested on: CETP-induced pre-β-HDL formation; experiment: Quantification of pre-β-HDL by ELISA in incubated human plasma; assay type: biochemical; settings: endogenous CETP only, 21 h at 37°C
Procedure, shortened: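 Human plasma with endogenous CETP at 1.25 μg/ml, no rhCETP added, incubated 21 h at 37°C with or without test compound (0.1, 1, 3, 10 µM). Pre-β-HDL quantified by a pre-β1-selective ELISA. Dose effects assessed by ANCOVA with nested factor.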

PLTP [9] = target: T3, PLTP (Homo sapiens, UniProt P55058); experiment: PLTP activity; assay type: biochemical; settings: concentrations up to 30 µM; data not shown
CETP [10] = target: T1, CETP; experiment: SPR; assay type: binding; settings: 5 µM, 60 s, before and after dalcetrapib-thiol injections
PLTP [11] = target: T3, PLTP; settings: concentrations up to 30 µM; cited from earlier work
[12] = read-out: IC50 for transfer of CE from HDL to LDL by rhCETP, mean ± SEM, CETP 0.5 µg/ml, 3 h at 37°C
[13] = read-out: IC50 for transfer of CE from HDL to LDL by C13S CETP mutant, mean ± SEM, CETP 0.5 µg/ml, 3 h at 37°C
[14] = human plasma of seven donors, 3 h at 37°C

T3 sequence (P55058 18-493, species assumed): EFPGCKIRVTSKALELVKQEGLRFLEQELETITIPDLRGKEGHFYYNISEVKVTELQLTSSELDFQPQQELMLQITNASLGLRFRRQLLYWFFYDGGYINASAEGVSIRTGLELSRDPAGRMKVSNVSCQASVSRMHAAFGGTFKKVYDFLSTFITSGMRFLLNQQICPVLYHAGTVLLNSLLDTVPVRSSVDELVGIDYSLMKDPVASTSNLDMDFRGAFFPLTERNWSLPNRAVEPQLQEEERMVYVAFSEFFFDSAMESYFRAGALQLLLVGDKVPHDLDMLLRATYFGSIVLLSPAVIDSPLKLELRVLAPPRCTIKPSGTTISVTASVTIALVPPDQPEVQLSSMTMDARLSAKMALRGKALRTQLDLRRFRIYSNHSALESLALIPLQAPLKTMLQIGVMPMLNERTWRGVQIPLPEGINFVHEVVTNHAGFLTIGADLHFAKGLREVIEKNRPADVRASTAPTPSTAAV

Row | Decrease in amount of [14C]torcetrapib bound to immobilized rhCETP (CETP [1]) [%] | IC50 (CETP [4]; [12]) [nM] | IC50 (C13S CETP; [13]) [nM] | Effect on binding of [14C]torcetrapib to immobilized rhCETP (CETP [1]) | Change in CETP epitope detection, ELISA with capture antibody 6/2 (CETP [6]; [14]) | SMILES | Displacement of [14C]dalcetrapib-thiol bound to rhCETP (CETP [2]; with 5 mM TCEP) | [3H]HDL (Golden Syrian hamsters) | [3H]plasma (Golden Syrian hamsters) [kBq/ml] | Change in liver radioactivity compared with vehicle (Golden Syrian hamsters) [%] | Fecal [3H]total sterols (Golden Syrian hamsters) | Fecal total radioactivity (Golden Syrian hamsters) | other results
1 | 60 | – | – | – | – | COc1cc(F)c(C(C)C)cc1-c1ccc(C(F)(F)F)cc1CN1C(=O)O[C@H](c2cc(C(F)(F)F)cc(C(F)(F)F)c2)[C@@H]1C [anacetrapib] | neither torcetrapib nor anacetrapib affected | 0.34 ± 0.07^c kBq/ml | 0.79 ± 0.11 | −9.2 | 9.7 ± 0.9 % of injected | 13.2 ± 1.5 % of injected | Raise of plasma HDL-C in humans [3]: up to 130%
2 | – | 35.2 ± 2.8 | > 100000 | unaffected | – | CCC(CC)CC1(C(=O)Nc2ccccc2SSc2ccccc2NC(=O)C2(CC(CC)CC)CCCCC2)CCCCC1 [dalcetrapib-disulfide] | – | – | – | – | – | – | –
3 | – | 23.7 ± 1.9 | > 100000 | only marginally decreased | – | CCC(CC)CC1(C(=O)Nc2ccccc2S)CCCCC1 [dalcetrapib-thiol] | did occur when TCEP was present | – | – | – | – | – | Displacement of [14C]dalcetrapib-thiol bound to rhCETP (CETP [2]; absence of TCEP, data not shown): not observed; Binding to JHC-1 (JHC-1): did not bind; Maximum plasma dalcetrapib-thiol level [5]: 628.7 ng/mL; Time of maximum plasma dalcetrapib-thiol level [5]: 4 h; t1/2 ([5]; mean ± SD): 25.5 ± 3.9 h
4 | – | – | – | unaffected | no change in epitope detection | CCC(CC)CC1(C(=O)Nc2ccccc2SC(=O)C(C)C)CCCCC1 [dalcetrapib] | displaced | 0.28 ± 0.04^c kBq/ml | 0.74 ± 0.05 | −42.2 | 12.5 ± 0.5^b % of injected | 17.5 ± 0.5^c % of injected | IC50 (CETP [4]): 205 ± 96.3 nM; IC50 (C13S CETP): > 100000 nM; Concentration at which maximum decrease in JHC-1 epitope detection is reached (CETP [6]; human plasma in vitro): 0.5 µM; Concentration from which CETP detection by JHC-1 is decreased (CETP [6]; human plasma in vitro): ≥ 0.1 µM; Change in CETP detection with 6/2 as capture antibody (CETP [7]): no change was detected; Decrease in CETP detection by the JHC-1-based ELISA (CETP [7]; P < 0.001): 30%; Increase in pre-β-HDL ([8]; 1 µM, NS): 4%; Increase in pre-β-HDL ([8]; 3 µM, P < 0.05): 13%; Increase in pre-β-HDL ([8]; 10 µM, P < 0.01): 16%; Effect on PLTP activity (PLTP [9]): neither inhibit nor increase PLTP activity; Raise of HDL-C in humans ([3]; dose of 600 mg): up to 36%
5 | 82 | – | – | – | no change in epitope detection | CCOC(=O)N1c2ccc(C(F)(F)F)cc2[C@@H](N(Cc2cc(C(F)(F)F)cc(C(F)(F)F)c2)C(=O)OC)C[C@H]1CC [torcetrapib] | neither torcetrapib nor anacetrapib affected | 0.32 ± 0.07^c kBq/ml | 0.77 ± 0.11 | −28.1 | 11.5 ± 0.5^b % of injected | 16.5 ± 0.5^c % of injected | Change in CETP epitope detection, ELISA with capture antibody JHC-1 (CETP [6]; [14]): did not change epitope detection; Binding to rhCETP following saturation of the dalcetrapib binding site (SPR) (CETP [10]): remained unchanged; Effect on PLTP activity (PLTP [11]): neither inhibit nor increase PLTP activity; Fecal sterol excretion in clinical studies [3]: not associated with an increase in fecal sterol excretion
